Laboratory results taken from ChEMBL document CHEMBL3414521, “Discovery of the 2-phenyl-4,5,6,7-Tetrahydro-1H-indole as a novel anti-hepatitis C virus targeting scaffold” (Eur J Med Chem, 2015).
Activity calls are given as the source filed them. The rule behind the calls is not given here.

What was measured:
Hepatitis C virus [1] = test: Antiviral activity against HCV genotype 1b infected in HuH7/Rep-Feo1b cells by firefly luciferase reporter gene assay; assay type: functional, cell-based, Hepacivirus hominis; details: Huh-7
Outline: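 Huh7 cells carrying autonomously replicating gt 1b replicon with firefly luciferase reporter; ~1×10^4 cells/well treated 48 h, 1.0% DMSO final. Primary screen at 50 μM; actives titrated over 8–12 quarter-log dilutions. Luciferase signal relative to DMSO-treated controls; EC50 from dose-response curves, mean ± SD of three independent experiments.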

[2] = Selectivity index, ratio of CC50 for human Huh7.5 cells to EC50 for HCV genotype 2a infected in HuH7.5-FGR-JC1_Rluc2A cells; design: species or system Huh-7
Hepatitis C virus [3] = test: Antiviral activity against HCV genotype 2a infected in HuH7.5-FGR-JC1_Rluc2A cells by […]; assay type: functional, Hepacivirus hominis
[4] = Selectivity index, ratio of CC50 for human Huh7.5 cells to EC50 for HCV genotype 1b infected in HuH7/Rep-Feo1b cells; design: species or system Huh-7
[5] = Cytotoxicity against human Huh7.5 cells after 48 hrs by MTS assay; assay type: cell-based; details: huh-7, 48 h
Outline: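 Parental Huh7.5 cells grown in DMEM with 10% FCS without G418, 37 °C, 5% CO2; treated at 6–8 doses for 48 h. Viability by MTS bioreduction to formazan; CC50 as concentration halving MTS conversion relative to DMSO controls, mean ± SD of three independent experiments.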

Hepatitis C virus [6] = test: Antiviral activity against HCV genotype 1b infected in HuH7/Rep-Feo1b cells at 50 uM by firefly luciferase reporter gene assay; assay type: functional, Hepacivirus hominis; details: for inhibition at 50 µM: Huh-7; for inhibition: Hepacivirus hominis
Outline: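 Replicon reporter cells (gt 1b in Huh7/Rep-Feo1b, firefly luciferase; gt 2a in Huh7.5-FGR-JC1-Rluc2A, Renilla luciferase) kept in DMEM with 10% FCS and 0.5 mg/mL G418, 37 °C, 5% CO2. About 1×10^4 cells per well were treated at 50 μM for 48 h in 1.0% DMSO. Luciferase signal was read relative to DMSO-treated cells as % inhibition.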

Hepatitis C virus [7] = test: Antiviral activity against HCV genotype 2a infected in HuH7.5-FGR-JC1_Rluc2A cells at 50 uM by […] luciferase reporter gene assay; assay type: functional, Hepacivirus hominis; details: for inhibition: Hepacivirus hominis

Row | SMILES | EC50 (Hepatitis C virus [1]) | Ratio CC50/EC50 [2] | EC50 (Hepatitis C virus [3]) | Ratio CC50/EC50 [4] | CC50 [5] | inhibition at 50 µM (Hepatitis C virus [6]) | inhibition at 50 µM (Hepatitis C virus [7]) | inhibition (Hepatitis C virus [6]) | inhibition (Hepatitis C virus [7])
1 | COC(=O)c1cc(C(=O)O)cc(-c2cc3c(n2Cc2ccccc2)CCCC3)c1 | 35.8 µM | >5 | 9.9 µM | >1 | 45.6 µM | 81% | 96% | – | –
2 | Cc1ccc(CN(Cc2cc3cc(C)ccc3[nH]c2=O)C(=O)c2ccc(CN3CCN(C)CC3)cc2)cc1 | – | – | – | – | < 25 µM | 92% | 99% | – | –
3 | CCn1cc(-c2ccccc2)c(C(N)=O)c1C | – | >8 | 23.6 µM | – | > 200 µM | 49% | 66% | – | –
4 | Br.CC(=O)N[C@]12CCN(Cc3ccccc3)C[C@H]1[C@H](c1ccccc1)NC2 (racemic) | – | >41 | 4.9 µM | – | > 200 µM | – | 73% | inactive | –
5 | O=C(O)C1CC(=O)N(CCc2c[nH]c3ccccc23)C1 (stereo unspecified) | – | >4 | 48.5 µM | – | > 200 µM | 22% | 51% | – | –
6 | O=C(O)c1cc(-c2ccncc2)nc2ccccc12 | – | – | – | – | > 200 µM | – | 49% | inactive | –
7 | COc1ccc(NS(=O)(=O)c2ccc(CN3C(=O)c4ccccc4C3=O)cc2)cc1 | – | >9 | 22.5 µM | – | > 200 µM | 39% | 60% | – | –
8 | CC1CN(C(=O)c2ccccc2)c2ccccc2NC1=O (stereo unspecified) | – | >14 | 14.1 µM | – | > 200 µM | 21% | 77% | – | –
9 | Br.CC(=O)[C@]12CCN(Cc3ccccc3)C[C@H]1[C@H](c1ccccc1)NC2 (racemic) | – | >11 | 17.4 µM | – | > 200 µM | – | 76% | inactive | –
10 | Cc1ccc2[nH]c(=O)c(CN(Cc3ccc(F)cc3)C(=O)c3ccc(NC(=N)N)cc3)cc2c1 | – | – | – | – | > 200 µM | 54% | 29% | – | –
11 | CC1(CO)CCN2CCCCC21 (racemic) | – | – | – | – | > 200 µM | 50% | 25% | – | –
12 | Cc1nn(Cc2ccccc2)c(C)c1CC(=O)O | – | – | – | – | > 200 µM | – | 14% | inactive | –
13 | CCOC(=O)[C@@H](C)N1C(=O)C(=O)c2ccccc21 | – | >27 | 7.3 µM | – | > 200 µM | 19% | 85% | – | –
14 | Cc1ccc2[nH]c(=O)c(CN(CCc3ccccc3)C(=O)c3ccc(OCCN(C)C)cc3)cc2c1 | – | >8 | 24.8 µM | – | > 200 µM | 45% | 61% | – | –
15 | Cc1ccc2[nH]c(=O)c(CN(Cc3ccccc3)C(=O)c3ccc(NC(=N)N)cc3)cc2c1 | – | – | – | – | > 200 µM | – | 44% | inactive | –
16 | Cc1cccc(N2CC(c3nc4ccccc4[nH]3)CC2=O)c1 (stereo unspecified) | – | >12 | 17.3 µM | – | > 200 µM | 21% | 77% | – | –
17 | C=CCn1c(-c2ccccc2)cc2c1CCCC2 | – | 4 | 32.1 µM | – | 119 µM | 35% | 69% | – | –
18 | COc1cccc(C(=O)Nc2cc(C)nc3ccc(C)cc23)c1 | – | – | – | – | < 25 µM | 88% | 99% | – | –
19 | O=C(O)c1nn(Cc2ccccc2)c2ccccc12 | – | – | – | – | > 200 µM | – | 46% | inactive | –

Row | SMILES | EC50 (Hepatitis C virus [1]) | Ratio CC50/EC50 [2] | EC50 (Hepatitis C virus [3]) | Ratio CC50/EC50 [4] | CC50 [5] | inhibition at 50 µM (Hepatitis C virus [6]) | inhibition at 50 µM (Hepatitis C virus [7]) | inhibition (Hepatitis C virus [6]) | inhibition (Hepatitis C virus [7])
20 | CCn1cc(C(=O)Nc2ccccc2C(N)=O)c(=O)c2cc(OC)ccc21 | – | 4 | 20.6 µM | – | 85.6 µM | 17% | 65% | – | –
21 | NC(=O)Cn1c(-c2ccccc2)cc2c1CCCC2 | – | – | – | – | > 200 µM | 37% | 48% | – | –
22 | CC(C)(C)OC(=O)N1CC(=O)[C@]2(C)CCN(Cc3ccccc3)[C@@H]2C1 (relative stereo) | 24.3 µM | >19 | 6 µM | 5 | 115 µM | 73% | 98% | – | –
23 | Oc1ccccc1-c1cc2c(n1Cc1ccccc1)CCCC2 | 9.2 µM | 8 | 6.5 µM | 5 | 48.9 µM | 96% | 99% | – | –
24 | CC(C(N)=O)n1c(-c2ccccc2)cc2c1CCCC2 (stereo unspecified) | – | >10 | 15.4 µM | – | 156 µM | 50% | 83% | – | –
25 | C[C@@]12CC3C(=O)N4[C@H](C[C@@]5(C)C(=O)CCCC[C@@H]45)C(=O)N3[C@@H]1CCCCC2=O (mixture of isomers) | – | – | – | – | > 200 µM | – | 28% | inactive | –
26 | COc1ccc(CN2CC(C)n3c(nc4cccnc43)C2=O)c(OC)c1 (racemic) | – | – | – | – | > 200 µM | 45% | 48% | – | –
27 | c1ccc(Cn2c(-c3cccnc3)cc3c2CCCC3)cc1 | – | – | – | – | < 25 µM | 92% | 99% | – | –
28 | Cc1nn(Cc2ccccc2)c(C)c1C(=O)O | – | – | – | – | > 200 µM | 19% | – | – | inactive
29 | O=C(O)C1CCCN(S(=O)(=O)c2ccccc2)C1 (racemic) | – | >7 | 28.1 µM | – | > 200 µM | – | 62% | inactive | –
30 | CCOC(=O)C(C)n1c(-c2ccccc2)cc2c1CCCC2 (racemic) | 13.2 µM | 6 | 13.7 µM | 6 | 84.3 µM | 74% | 95% | – | –
31 | O=C(O)CCn1c(-c2ccccc2)cc2ccccc21 | – | – | – | – | – | 26% | 54% | – | –
32 | CCn1cc(-c2ccccc2)c(C(=O)O)c1C | – | – | – | – | > 200 µM | – | 36% | inactive | –
33 | O=C1CC(c2nc3ccccc3[nH]2)CN1Cc1ccccc1 (stereo unspecified) | – | >9 | 21.1 µM | – | > 200 µM | – | 67% | inactive | –
34 | Cc1nc2c(c(C)nn2-c2ccccc2)c(C)c1CCC(=O)O | – | >17 | 11.7 µM | – | > 200 µM | – | 78% | inactive | –
35 | CC(=O)c1cn(CC(=O)O)c2ccccc12 | – | – | – | – | > 200 µM | – | 55% | inactive | –
36 | CC(=O)N[C@@]12CCN(C(=O)OC(C)(C)C)C[C@@H]1CN(C(=O)OC(C)(C)C)C2 (racemic) | – | – | – | – | > 200 µM | – | 43% | inactive | –
37 | C[C@@]12C[C@@H]3C(=O)Nc4ccccc4C(=O)N3[C@@H]1CCCCC2=O (racemic) | – | – | – | – | > 200 µM | – | – | inactive | inactive
38 | O=C1CC(c2nc3ccccc3[nH]2)CN1C1CCCCC1 (stereo unspecified) | – | >13 | 15.6 µM | – | > 200 µM | 19% | 72% | – | –
